Measured values: ChEMBL document CHEMBL1144548, “Dioxane and oxathiane nuclei: suitable substructures for muscarinic agonists” (Bioorg Med Chem, 2007)
Calls of active or inactive are those of the source. No cut-off for these calls is given here.

Experiments:
[1] = target: Muscarinic acetylcholine receptor M3 (Cavia porcellus) (UniProt Q8VH26); assay: Agonist activity at muscarinic M3 receptor in guinea-pig ileum; format: functional, tissue-based
Procedure, shortened: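 Isolated tissues in an organ bath were washed for 30 min, then a cumulative dose–response curve to the compound was built. Contractions were recorded isometrically by force transducer and expressed as % of the maximal control-curve response. Parallel untreated tissues checked sensitivity drift. Values are means ± SEM of four to six independent experiments.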

[2] = target: T1, Muscarinic acetylcholine receptor M1 (Homo sapiens) (UniProt P11229); details: Oryctolagus cuniculus; Vas deferens
T1 sequence (whole entry): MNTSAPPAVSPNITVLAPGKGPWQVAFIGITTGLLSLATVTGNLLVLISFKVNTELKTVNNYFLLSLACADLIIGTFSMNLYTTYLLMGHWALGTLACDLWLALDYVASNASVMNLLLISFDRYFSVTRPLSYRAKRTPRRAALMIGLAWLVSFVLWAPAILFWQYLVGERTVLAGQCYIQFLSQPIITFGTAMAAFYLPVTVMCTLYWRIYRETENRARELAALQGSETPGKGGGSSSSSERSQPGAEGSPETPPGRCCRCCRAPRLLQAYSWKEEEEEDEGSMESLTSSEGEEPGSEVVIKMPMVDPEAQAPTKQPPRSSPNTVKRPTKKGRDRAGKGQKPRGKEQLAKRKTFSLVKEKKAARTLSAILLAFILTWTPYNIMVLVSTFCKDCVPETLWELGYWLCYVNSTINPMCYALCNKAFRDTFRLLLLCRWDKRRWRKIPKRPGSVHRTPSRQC

[3] = target: T1, Muscarinic acetylcholine receptor M1 (Homo sapiens); assay: Antagonist activity at muscarinic M1 receptor in rabbit stimulated vas deferens at 10 uM; format: functional, tissue-based; details: Oryctolagus cuniculus, target entry is the homologue from another species
[4] = target: Muscarinic acetylcholine receptor M3 (Cavia porcellus) (UniProt Q8VH26); assay: Intrinsic activity at muscarinic M3 receptor in guinea-pig ileum assessed as ratio of agonist activity to activity of […]; format: functional, tissue-based
[5] = target: T2, Muscarinic acetylcholine receptor M2 (Homo sapiens) (UniProt P08172); assay: Antagonist activity at muscarinic M2 receptor in guinea-pig stimulated left atria at 10 uM; format: functional; details: Cavia porcellus, target entry is the homologue from another species
T2 sequence (whole entry): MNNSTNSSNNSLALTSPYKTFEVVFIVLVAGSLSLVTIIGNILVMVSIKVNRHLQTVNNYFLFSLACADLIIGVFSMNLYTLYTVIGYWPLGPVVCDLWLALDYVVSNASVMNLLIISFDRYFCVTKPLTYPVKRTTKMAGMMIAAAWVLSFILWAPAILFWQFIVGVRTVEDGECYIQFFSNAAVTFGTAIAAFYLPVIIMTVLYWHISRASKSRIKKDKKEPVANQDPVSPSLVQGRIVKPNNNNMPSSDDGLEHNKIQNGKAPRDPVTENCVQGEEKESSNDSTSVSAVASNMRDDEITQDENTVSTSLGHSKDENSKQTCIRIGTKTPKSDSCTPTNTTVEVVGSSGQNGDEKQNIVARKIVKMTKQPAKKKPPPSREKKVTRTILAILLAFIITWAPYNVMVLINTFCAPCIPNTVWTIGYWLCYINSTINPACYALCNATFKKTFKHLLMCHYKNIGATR

[6] = target: T3, Muscarinic acetylcholine receptor M4 (Homo sapiens, UniProt P08173); assay: Agonist activity at human muscarinic M4 receptor expressed in CHO cells; format: functional, cell-based
T3 sequence (P08173 whole entry): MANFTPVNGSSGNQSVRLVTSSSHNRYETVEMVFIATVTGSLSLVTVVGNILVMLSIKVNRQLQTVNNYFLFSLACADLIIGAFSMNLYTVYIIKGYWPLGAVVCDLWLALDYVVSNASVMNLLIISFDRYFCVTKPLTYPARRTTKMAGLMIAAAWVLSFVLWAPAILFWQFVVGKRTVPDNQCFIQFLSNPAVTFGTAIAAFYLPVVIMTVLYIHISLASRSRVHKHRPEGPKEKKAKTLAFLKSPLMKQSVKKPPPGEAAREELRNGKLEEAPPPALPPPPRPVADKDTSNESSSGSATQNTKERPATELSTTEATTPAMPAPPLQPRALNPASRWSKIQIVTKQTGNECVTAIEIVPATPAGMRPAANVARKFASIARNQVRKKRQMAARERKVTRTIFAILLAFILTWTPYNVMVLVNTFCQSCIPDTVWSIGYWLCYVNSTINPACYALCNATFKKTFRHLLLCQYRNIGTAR

[7] = test system: Muscarinic acetylcholine receptor M4 (Cavia porcellus); assay: Agonist muscarinic M4 receptor in guinea-pig lung strips
[8] = test system: Muscarinic acetylcholine receptor M4 (Cavia porcellus); assay: Intrinsic activity at muscarinic M4 receptor in guinea-pig lung strips assessed as ratio of agonist activity to activity of McN-A-343
[9] = test system: Muscarinic acetylcholine receptor M2 (Cavia porcellus); assay: Intrinsic activity at muscarinic M2 receptor in guinea-pig stimulated left atria assessed as ratio of agonist activity to activity of arecaidine propargyl ester
[10] = test system: Muscarinic acetylcholine receptor M2 (Cavia porcellus); assay: Agonist activity at muscarinic M2 receptor in guinea-pig stimulated left atria
[11] = target: T4, Muscarinic acetylcholine receptor M5 (Homo sapiens) (UniProt P08912); assay: Agonist activity at human muscarinic M5 receptor expressed in CHO cells; format: functional, cell-based
T4 sequence (whole entry): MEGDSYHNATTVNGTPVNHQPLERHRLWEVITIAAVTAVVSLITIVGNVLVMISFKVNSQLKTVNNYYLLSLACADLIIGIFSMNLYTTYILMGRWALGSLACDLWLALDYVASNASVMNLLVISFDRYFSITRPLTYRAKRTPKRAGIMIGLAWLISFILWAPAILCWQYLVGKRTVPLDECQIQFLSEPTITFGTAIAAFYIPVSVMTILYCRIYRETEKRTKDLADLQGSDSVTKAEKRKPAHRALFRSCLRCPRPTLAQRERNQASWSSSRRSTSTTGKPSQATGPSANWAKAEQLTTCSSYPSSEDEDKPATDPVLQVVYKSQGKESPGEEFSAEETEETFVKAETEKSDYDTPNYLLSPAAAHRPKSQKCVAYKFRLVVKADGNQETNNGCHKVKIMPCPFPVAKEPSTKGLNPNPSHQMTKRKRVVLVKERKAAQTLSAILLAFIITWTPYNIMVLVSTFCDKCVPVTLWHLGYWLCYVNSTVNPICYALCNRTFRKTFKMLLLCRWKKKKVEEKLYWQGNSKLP

Chain of Muscarinic acetylcholine receptor M3 (Cavia porcellus) (Q8VH26 1-587): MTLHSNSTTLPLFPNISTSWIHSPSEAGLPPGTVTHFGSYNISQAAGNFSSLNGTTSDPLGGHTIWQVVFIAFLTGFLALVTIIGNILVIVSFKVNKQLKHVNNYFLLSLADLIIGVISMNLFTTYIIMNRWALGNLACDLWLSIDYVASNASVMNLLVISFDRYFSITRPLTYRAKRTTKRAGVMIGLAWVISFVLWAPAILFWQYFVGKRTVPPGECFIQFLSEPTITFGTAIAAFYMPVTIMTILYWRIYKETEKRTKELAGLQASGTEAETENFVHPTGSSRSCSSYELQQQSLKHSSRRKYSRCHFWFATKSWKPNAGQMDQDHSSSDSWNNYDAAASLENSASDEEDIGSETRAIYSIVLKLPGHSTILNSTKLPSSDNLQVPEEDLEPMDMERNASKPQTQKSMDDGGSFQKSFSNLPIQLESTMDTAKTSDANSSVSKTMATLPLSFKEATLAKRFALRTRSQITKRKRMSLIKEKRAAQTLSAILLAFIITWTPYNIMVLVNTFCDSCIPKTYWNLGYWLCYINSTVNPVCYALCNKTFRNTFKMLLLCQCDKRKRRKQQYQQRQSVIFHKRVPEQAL

CC1COCC(C[N+](C)(C)C)O1 (racemic; form 1) [listing 1 of 2 here]
pD2 [1]: 7.34 | pD2 [2]: 5.65

C[C@H]1OC[C@@H](C[N+](C)(C)C)O1 (relative stereo)
pD2 [1]: 7.69

C[C@H]1CSC[C@H](C[N+](C)(C)C)O1 (relative stereo)
pKb [3]: < 5 | Intrinsic activity [4]: 1 | pD2 [1]: 5.21 | pKb [5]: < 5

C[C@H]1COC[C@@H](C[N+](C)(C)C)O1
pD2 [1]: 7.65 | pD2 [2]: 6.78 | EC50 [6]: 2.82 µM

CC1COCC(C[N+](C)(C)C)O1 (racemic; form 1) [listing 2 of 2 here]
EC50 [6]: 2.51 µM

C[C@H]1COC[C@H](C[N+](C)(C)C)O1
pD2 [1]: 6.02 | pD2 [2]: 5.08

CC1OC(C[N+](C)(C)C)CS1 (racemic)
pD2 [1]: 7.75 | pD2 [2]: 6.81

C[C@H]1OC[C@H](C[N+](C)(C)C)O1 (relative stereo)
pD2 [1]: 7.47

C[C@H]1OCC[C@@H](C[N+](C)(C)C)O1
pKb [3]: > 5 | pD2 [7]: 6.41 | Intrinsic activity [8]: 1 | Intrinsic activity [9]: 1 | Intrinsic activity [4]: 1 | pD2 [10]: 5.24 | pD2 [1]: 5.73

C[C@@H]1COC[C@H](C[N+](C)(C)C)O1
Activity [11]: inactive | pKb [3]: < 5 | pD2 [1]: 6.53 | EC50 [6]: 25.1 µM

C[C@H]1O[C@@H](C[N+](C)(C)C)CS1
pD2 [1]: 5.82

C[C@@H]1O[C@H](C[N+](C)(C)C)CS1
pD2 [1]: 8.06

C[C@H]1CSC[C@@H](C[N+](C)(C)C)O1 (relative stereo)
Intrinsic activity [9]: 1 | Intrinsic activity [4]: 1 | pD2 [10]: 6.26 | pD2 [1]: 6.46 | pD2 [2]: 4.46

CC1COCC(C[N+](C)(C)C)O1 (racemic; form 2)
EC50 [6]: 282 µM
